Calls of active or inactive are those of the source. The rule behind the calls is not given here.
Columns and labels:
CYP3A4 = CYP3A4 (Homo sapiens, UniProt P08684); experiment: Inhibition of human CYP3A4 using midazolam as substrate at 10 uM; assay type: ADME; conditions: probe midazolam
Summary of the method: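 Human liver microsomes with test compound at 10 µM; percent inhibition determined using bupropion (2B6), dextromethorphan (2D6) or midazolam (3A/3A4) as probe substrates.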

hERG (KCNH2) [1] = molecular target: T1, hERG (KCNH2) (Homo sapiens, UniProt Q12809); experiment: Inhibition of human ERG channel expressed in CHO cells at 3.3 uM by patch clamp method; assay type: cell-based; conditions: CHO cells expressing human ERG channel
T1 sequence (Q12809 whole entry): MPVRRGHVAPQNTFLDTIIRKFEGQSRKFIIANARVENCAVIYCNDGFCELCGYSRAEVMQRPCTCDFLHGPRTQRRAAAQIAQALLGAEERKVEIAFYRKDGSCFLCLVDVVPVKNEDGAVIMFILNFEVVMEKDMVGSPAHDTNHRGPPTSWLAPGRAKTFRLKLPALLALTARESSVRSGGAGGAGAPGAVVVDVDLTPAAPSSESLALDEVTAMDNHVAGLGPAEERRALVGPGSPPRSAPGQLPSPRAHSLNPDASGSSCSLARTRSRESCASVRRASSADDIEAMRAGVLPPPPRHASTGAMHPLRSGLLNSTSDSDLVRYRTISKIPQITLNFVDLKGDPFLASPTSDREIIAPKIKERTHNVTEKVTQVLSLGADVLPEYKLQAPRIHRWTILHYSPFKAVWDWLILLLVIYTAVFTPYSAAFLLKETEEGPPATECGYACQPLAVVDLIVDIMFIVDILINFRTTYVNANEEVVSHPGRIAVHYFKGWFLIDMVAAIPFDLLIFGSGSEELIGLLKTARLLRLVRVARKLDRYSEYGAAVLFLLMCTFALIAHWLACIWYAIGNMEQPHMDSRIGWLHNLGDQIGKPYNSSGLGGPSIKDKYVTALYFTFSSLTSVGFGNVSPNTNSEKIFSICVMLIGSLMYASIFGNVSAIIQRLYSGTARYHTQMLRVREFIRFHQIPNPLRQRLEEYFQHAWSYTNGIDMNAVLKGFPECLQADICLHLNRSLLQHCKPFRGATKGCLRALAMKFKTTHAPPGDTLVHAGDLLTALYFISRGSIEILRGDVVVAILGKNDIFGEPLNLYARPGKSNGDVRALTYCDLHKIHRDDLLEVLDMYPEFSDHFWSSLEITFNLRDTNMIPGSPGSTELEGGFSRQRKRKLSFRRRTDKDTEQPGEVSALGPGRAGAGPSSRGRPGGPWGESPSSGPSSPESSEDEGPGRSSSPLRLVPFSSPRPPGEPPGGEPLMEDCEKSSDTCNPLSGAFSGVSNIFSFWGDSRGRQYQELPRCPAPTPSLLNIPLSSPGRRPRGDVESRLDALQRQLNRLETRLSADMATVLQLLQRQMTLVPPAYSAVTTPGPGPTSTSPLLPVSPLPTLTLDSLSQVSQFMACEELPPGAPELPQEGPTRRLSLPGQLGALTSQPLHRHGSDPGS
Summary of the method: (§1)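 hERG current recorded in CHO cells by automated patch clamp; percent inhibition at 0.37, 1.1, 3.3, 10 and 30 µM.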

[2] = molecular target: T2, 5-hydroxytryptamine receptor 2C (Homo sapiens) (UniProt P28335); experiment: Agonist activity at human 5-HT2C receptor expressed in HEK293 cells assessed as calcium flux by FLIPR assay relative to 5-HT; assay type: functional, cell-based
T2 sequence (whole entry): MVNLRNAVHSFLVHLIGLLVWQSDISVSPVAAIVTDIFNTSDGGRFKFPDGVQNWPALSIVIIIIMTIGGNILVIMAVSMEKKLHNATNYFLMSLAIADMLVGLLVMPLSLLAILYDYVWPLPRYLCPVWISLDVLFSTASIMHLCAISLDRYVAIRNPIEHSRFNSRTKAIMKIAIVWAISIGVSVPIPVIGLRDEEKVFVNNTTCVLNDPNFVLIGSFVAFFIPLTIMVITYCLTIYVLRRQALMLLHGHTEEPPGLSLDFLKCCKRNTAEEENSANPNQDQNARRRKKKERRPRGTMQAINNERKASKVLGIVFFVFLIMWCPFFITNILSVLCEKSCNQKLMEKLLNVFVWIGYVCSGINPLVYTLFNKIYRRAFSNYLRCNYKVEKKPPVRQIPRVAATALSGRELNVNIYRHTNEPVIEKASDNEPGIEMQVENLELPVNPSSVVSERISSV
Summary of the method: (§2)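 Flp-In-293 cells stably expressing human 5-HT2A, 5-HT2B or 5-HT2C-INI; grown 24–48 h in DMEM/10% dialyzed FBS, plated on poly-L-Lys at 12000 cells/well in 1% dialyzed FBS for 24 h. Loaded 1 h at 37 °C with calcium dye in HBSS, 20 mM Hepes pH 7.40, 2.5 mM probenecid.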

hERG (KCNH2) [3] = molecular target: T1, hERG (KCNH2); experiment: (§3) Inhibition of human ERG channel expressed in CHO cells at […] by patch clamp method; assay type: cell-based; conditions: CHO cells expressing human ERG channel
CYP2B6 = molecular target: T3, CYP2B6 (Homo sapiens, UniProt P20813); experiment: Inhibition of human CYP2B6 using bupropion as substrate at 10 uM; assay type: ADME; conditions: probe bupropion
T3 sequence (P20813 whole entry): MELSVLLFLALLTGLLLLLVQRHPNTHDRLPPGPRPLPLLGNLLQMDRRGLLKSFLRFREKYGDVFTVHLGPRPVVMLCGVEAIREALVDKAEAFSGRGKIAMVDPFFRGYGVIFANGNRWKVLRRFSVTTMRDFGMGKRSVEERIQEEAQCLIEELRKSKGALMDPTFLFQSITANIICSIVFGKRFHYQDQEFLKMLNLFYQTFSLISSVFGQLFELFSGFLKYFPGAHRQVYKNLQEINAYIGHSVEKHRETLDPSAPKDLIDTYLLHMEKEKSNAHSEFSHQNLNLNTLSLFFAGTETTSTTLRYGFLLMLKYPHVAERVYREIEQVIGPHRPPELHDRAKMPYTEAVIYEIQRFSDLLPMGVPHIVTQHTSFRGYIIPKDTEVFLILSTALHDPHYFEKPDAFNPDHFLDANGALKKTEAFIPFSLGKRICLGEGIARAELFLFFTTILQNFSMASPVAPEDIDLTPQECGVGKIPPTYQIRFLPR

CYP2C9 = CYP2C9 (Homo sapiens, UniProt P11712); experiment: Inhibition of human CYP2C9 using diclofenac as substrate at 10 uM; assay type: ADME; conditions: probe diclofenac
Chain of CYP2C9 (P11712 whole entry): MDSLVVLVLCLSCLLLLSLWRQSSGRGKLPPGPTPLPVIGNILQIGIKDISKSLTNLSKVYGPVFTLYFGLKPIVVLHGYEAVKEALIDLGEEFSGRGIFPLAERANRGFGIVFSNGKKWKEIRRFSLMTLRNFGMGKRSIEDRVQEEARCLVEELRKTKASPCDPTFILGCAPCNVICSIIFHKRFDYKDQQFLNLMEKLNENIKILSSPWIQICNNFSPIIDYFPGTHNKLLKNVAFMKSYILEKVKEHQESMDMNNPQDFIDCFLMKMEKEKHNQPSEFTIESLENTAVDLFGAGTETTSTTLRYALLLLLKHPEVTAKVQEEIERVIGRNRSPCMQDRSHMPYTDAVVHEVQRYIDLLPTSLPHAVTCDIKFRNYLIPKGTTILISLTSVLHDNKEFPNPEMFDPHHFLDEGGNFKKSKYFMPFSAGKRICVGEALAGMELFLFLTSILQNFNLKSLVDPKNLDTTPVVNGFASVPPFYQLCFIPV

hERG (KCNH2) [4] = molecular target: T1, hERG (KCNH2); experiment: Inhibition of human ERG channel expressed in CHO cells at 30 uM by patch clamp method; assay type: cell-based; conditions: CHO cells expressing human ERG channel; summary of the method: as §1
[5] = molecular target: Alpha-2A adrenergic receptor (Homo sapiens, UniProt P08913); experiment: Binding affinity to adrenergic alpha-2A receptor (unknown origin)
[6] = molecular target: Voltage-gated inwardly rectifying potassium channel KCNH2 (Homo sapiens, UniProt Q12809); experiment: Inhibition of human ERG channel expressed in CHO cells by patch clamp method; assay type: cell-based; conditions: human, cho
Chain of Voltage-gated inwardly rectifying potassium channel KCNH2 (Q12809 whole entry): as the sequence (Q12809 whole entry) above

[7] = molecular target: T4, 5-hydroxytryptamine receptor 2C (Homo sapiens, UniProt P28335); experiment: Agonist activity at human 5-HT2C receptor expressed in HEK293 cells assessed as calcium flux by FLIPR assay; assay type: functional, cell-based
T4 sequence (P28335 whole entry): T2 sequence (whole entry)

[8] = molecular target: T5, 5-hydroxytryptamine receptor 2A (Homo sapiens, UniProt P28223); experiment: Agonist activity at human 5-HT2A receptor expressed in HEK293 cells assessed as calcium flux by FLIPR assay relative to 5-HT; assay type: functional, cell-based; summary of the method: as §2
T5 sequence (P28223 whole entry): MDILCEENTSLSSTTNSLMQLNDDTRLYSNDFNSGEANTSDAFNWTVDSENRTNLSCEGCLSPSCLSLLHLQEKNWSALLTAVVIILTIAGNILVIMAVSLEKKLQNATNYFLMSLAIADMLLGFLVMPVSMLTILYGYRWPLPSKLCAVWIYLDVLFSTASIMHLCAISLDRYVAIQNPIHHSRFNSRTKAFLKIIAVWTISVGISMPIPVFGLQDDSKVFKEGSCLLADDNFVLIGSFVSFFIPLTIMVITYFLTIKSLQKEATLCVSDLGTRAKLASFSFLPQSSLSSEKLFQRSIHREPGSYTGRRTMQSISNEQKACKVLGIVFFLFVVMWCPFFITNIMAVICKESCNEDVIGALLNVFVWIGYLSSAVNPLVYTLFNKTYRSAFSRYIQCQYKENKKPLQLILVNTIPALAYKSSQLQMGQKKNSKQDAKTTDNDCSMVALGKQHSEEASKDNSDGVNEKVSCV

Mus musculus = experiment: Antipsychotic activity in C57BL/6J mouse assessed as reduction of amphetamine-induced locomotor activity at 10 to 20 mg/kg, ip administered 15 mins prior to amphetamine challenge measured for 105 mins by open field test relative to vehicle-treated control; assay type: functional, organism-based
Homo sapiens = organism: Homo sapiens; experiment: Selectivity ratio of EC50 for human 5-HT2A receptor to EC50 for human 5HT2C receptor
CYP2C19 = CYP2C19 (Homo sapiens, UniProt P33261); experiment: Inhibition of human CYP2C19 using omeprazole as substrate at 10 uM; assay type: ADME; conditions: probe omeprazole
Chain of CYP2C19 (P33261 whole entry): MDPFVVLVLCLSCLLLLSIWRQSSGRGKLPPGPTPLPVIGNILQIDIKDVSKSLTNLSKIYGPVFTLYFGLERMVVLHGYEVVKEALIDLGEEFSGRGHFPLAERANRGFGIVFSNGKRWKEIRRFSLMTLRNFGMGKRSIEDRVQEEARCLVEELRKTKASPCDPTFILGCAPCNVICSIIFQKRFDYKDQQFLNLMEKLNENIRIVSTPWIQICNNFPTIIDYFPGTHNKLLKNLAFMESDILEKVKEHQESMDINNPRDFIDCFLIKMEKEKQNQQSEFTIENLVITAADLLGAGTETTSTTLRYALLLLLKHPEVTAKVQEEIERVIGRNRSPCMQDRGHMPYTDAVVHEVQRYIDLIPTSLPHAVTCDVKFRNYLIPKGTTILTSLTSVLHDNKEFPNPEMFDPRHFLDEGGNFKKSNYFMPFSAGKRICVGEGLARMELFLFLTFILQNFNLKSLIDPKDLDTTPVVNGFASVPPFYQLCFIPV

[9] = molecular target: T5, 5-hydroxytryptamine receptor 2A; experiment: Agonist activity at human 5-HT2A receptor expressed in HEK293 cells assessed as calcium flux by FLIPR assay; assay type: functional, cell-based
hERG (KCNH2) [10] = molecular target: T1, hERG (KCNH2); experiment: Inhibition of human ERG channel expressed in CHO cells at 10 uM by patch clamp method; assay type: cell-based; conditions: CHO cells expressing human ERG channel; summary of the method: as §1
hERG (KCNH2) [11] = molecular target: T1, hERG (KCNH2); experiment: as §3; assay type: cell-based; conditions: CHO cells expressing human ERG channel; remark: listed apart in the source
CYP2D6 = CYP2D6 (Homo sapiens, UniProt P10635); experiment: Inhibition of human CYP2D6 using dextromethorphan as substrate at 10 uM; assay type: ADME; conditions: probe dextromethorphan
Chain of CYP2D6 (P10635 whole entry): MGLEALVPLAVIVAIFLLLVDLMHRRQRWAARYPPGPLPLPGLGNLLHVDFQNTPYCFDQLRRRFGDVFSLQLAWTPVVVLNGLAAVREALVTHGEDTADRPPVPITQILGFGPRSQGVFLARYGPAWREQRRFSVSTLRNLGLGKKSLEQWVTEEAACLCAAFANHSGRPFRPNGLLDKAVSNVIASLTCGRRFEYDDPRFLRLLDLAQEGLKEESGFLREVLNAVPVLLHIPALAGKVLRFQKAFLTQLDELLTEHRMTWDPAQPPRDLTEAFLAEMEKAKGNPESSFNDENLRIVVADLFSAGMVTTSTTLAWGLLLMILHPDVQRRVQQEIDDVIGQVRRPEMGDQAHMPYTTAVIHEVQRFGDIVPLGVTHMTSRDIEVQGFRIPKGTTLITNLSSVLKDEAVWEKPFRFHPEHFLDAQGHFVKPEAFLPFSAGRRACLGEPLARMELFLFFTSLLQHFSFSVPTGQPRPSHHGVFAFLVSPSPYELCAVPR

[12] = molecular target: 5-hydroxytryptamine receptor 2B (Homo sapiens, UniProt P41595); experiment: Agonist activity at human 5-HT2B receptor expressed in HEK293 cells assessed as calcium flux at 10 uM by FLIPR assay; assay type: functional, cell-based
Chain of 5-hydroxytryptamine receptor 2B (P41595 whole entry): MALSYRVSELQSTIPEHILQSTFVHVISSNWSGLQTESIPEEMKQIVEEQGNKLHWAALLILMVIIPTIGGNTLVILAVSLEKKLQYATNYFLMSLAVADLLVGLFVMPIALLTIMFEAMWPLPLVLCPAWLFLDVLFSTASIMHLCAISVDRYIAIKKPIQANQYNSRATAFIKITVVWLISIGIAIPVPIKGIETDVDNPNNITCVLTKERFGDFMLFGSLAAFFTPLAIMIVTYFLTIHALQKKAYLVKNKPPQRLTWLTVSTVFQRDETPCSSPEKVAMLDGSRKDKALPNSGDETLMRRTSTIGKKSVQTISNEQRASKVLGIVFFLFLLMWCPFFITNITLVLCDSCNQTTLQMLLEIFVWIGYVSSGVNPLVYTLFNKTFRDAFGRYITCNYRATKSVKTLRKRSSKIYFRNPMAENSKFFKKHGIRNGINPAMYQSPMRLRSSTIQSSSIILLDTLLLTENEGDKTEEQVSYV
Summary of the method: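 Flp-In-293 cells stably expressing human 5-HT2A, 5-HT2B or 5-HT2C-INI, grown in DMEM with 10% dialyzed FBS, then plated for 24 h in 1% dialyzed FBS. Cells were loaded 1 h at 37 °C with calcium dye in Hepes-buffered HBSS, pH 7.40, containing 2.5 mM probenecid. FLIPR read 10 s baseline, then 120 s after drug addition.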

Cl.NC[C@H]1C[C@@H]1c1cc(F)ccc1OCCF
inhibition at 10 µM (CYP3A4): 10% | inhibition at 3.3 µM (hERG (KCNH2) [1]): 15% | Emax [2]: 89% | inhibition at […] (hERG (KCNH2) [3]): 6% | inhibition at 10 µM (CYP2B6): 6% | inhibition at 10 µM (CYP2C9): 16% | inhibition at 30 µM (hERG (KCNH2) [4]): 35% | Ki [5]: < 1000 nM | inhibition (INH) [6]: Dose-dependent effect | EC50 [7]: 3.4 nM | Emax [8]: 76% | Activity (Mus musculus): Active | Ratio EC50 (Homo sapiens): > 100 | inhibition at 10 µM (CYP2C19): 26% | EC50 [9]: 359 nM | inhibition at 10 µM (hERG (KCNH2) [10]): 25% | inhibition at […] (hERG (KCNH2) [11]): 11% | inhibition at 10 µM (CYP2D6): 24% | Activity [12]: inactive

Reference: ChEMBL document CHEMBL3414471 (J Med Chem, 2015)
